Most compounds without a hit are left out; they make up all but 2.6% or so of the library.
Exocytosis inh: blocks lytic granule exocytosis | TALL-104 LAMP-1 surface exposure, flow cytometry; cells stimulated with thapsigargin and PMA | inhibition, % at 10 µM | 360,000 tested, 0.66% active;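 active = inhibition above about 55%, limit read from the data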
PGE2 EP2 inh: EP2 receptor (human) inhibition. P43116. C6 glioma cells expressing human EP2, cAMP TR-FRET; cells stimulated with saturating PGE2. inhibition, % at 25 µM. 260,000 tested, 0.52% active. AID 1422;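 active = percent inhibition above 40 after rounding to a whole number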;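 note: rat C6 glioma host cells with rolipram phosphodiesterase inhibitor present; the protocol text gives 20 µM as final concentration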
Target sequence (P43116 whole entry, looked up): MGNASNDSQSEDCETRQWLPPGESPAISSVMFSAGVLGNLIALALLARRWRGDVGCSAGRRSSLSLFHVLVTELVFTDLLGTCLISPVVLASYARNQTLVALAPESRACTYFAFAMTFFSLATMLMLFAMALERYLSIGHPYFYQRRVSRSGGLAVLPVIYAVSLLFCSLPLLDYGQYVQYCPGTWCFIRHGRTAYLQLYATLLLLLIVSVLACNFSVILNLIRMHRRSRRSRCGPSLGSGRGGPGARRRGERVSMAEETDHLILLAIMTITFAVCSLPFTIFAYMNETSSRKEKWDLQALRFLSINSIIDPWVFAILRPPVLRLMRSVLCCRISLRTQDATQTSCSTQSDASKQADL
T cell modulator: T cell immune modulators affecting CD8 T cell-vesicle binding. 2C CD8+ T cell-vesicle binding, flow cytometry; hits give low values. response (vesicle binding), % at 7 µM. 330,000 tested, 0.068% active;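 active = response, share of CD8 T cells binding vesicles, and their 90th percentile fluorescence all below set limits, cut at about 80% in these data, passing the limit was not always enough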;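 note: values below 100% mean blocked vesicle binding to the CD8+ T cells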
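Material: 2C TCR transgenic mouse naive CD8+ T cells, MACS-purified. Also added: QL9-charged Drosophila Ld/ICAM-1/B7-1 vesicles. Timing: binding 1.5 h at 37 °C. Measured by: high-throughput flow cytometry with anti-B7-1 and anti-CD8 staining. Read-out: percent CD8+ FL2 mean versus row control. Controls: Unloaded micro-vesicles (low), QL9 vesicles with 0.7% DMSO (high).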
EP2 mod: EP2 receptor (human) modulation. P43116. EP2-expressing cells, cAMP HTRF FRET, PGE2 co-stimulation. induction, % at 25 µM. 260,000 tested, 0.83% active. AID 940;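 active = compounds whose cAMP rise, as percent of the full-agonist control response, exceeds 60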;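 note: rat C6 glioma line stably carrying human EP2 under a CMV promoter; the protocol text gives 20 µM as final concentration; 100% = response of wells given 1 µM PGE2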
MC4R barr agon: activates human MC4R beta-arrestin recruitment; P32245; U2OS MC4R beta-arrestin complementation, luminescence; percent of melanotan II response, DMSO zero; activation, % at 8.9 µM; 360,000 tested, 0.98% active; AID 540308;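 active = activation above a per-plate cutoff, the mean activation of sample wells on that plate plus 3 SD, cut at about 8% in these data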
Target sequence (P32245 whole entry, looked up): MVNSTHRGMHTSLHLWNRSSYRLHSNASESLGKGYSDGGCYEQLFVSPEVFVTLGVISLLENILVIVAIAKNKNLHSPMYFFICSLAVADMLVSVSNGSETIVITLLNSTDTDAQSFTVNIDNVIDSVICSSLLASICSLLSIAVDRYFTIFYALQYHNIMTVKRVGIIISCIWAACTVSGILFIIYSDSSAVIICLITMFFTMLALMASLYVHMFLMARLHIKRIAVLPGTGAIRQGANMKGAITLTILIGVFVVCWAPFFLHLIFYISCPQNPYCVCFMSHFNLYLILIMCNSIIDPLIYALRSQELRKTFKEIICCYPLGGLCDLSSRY
MC4R antagonist: antagonists of human melanocortin 4 receptor (MC4R); P32245; MC4R-expressing cells, MTII-stimulated cAMP, LANCE TR-FRET; inhibition, % at 6.5 µM; 360,000 tested, 0.48% active;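 active = inhibition above its plate's cutoff, the mean of tested wells on that plate plus 3 SD, cut at about 29% in these data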;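 note: 0% = Melanotan II alone and 100% = Melanotan II plus saturating MCL0020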
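Material: human MC4R-expressing U2OS cells. Probe or stimulus: Melanotan II challenge. Dosing: 6.5 µM single dose. Times: 30-min compound, 1-h challenge, 1-h detection, room temperature. Technique: TR-FRET with Eu-cAMP and labeled anti-cAMP, 671 nm. Replication: singlicate.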
MC4R barr ag: human MC4R beta-arrestin agonism confirmation | activation, % at 8.9 µM | AID 602192 | shares compounds with MC4R barr agon | U2OS MC4R beta-arrestin recruitment, luminescence; scaled DMSO 0%, Melanotan II 100% | 2,400 tested, 31% active;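 active = mean activation across replicates above the hit cutoff set in the earlier primary screen, cut at about 8% in these data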
MOR DOR agonist: counter-screen for MC4R agonists: agonists of mu-delta opioid heterodimer; shares compounds with MC4R barr agon; U2OS PathHunter beta-arrestin, beta-gal luminescence; percent of deltorphin B response, DMSO zero; activation, % at 9.2 µM; 2,400 tested, 5.8% active; AID 602194;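 active = mean activation across replicates exceeds the hit threshold derived in the earlier primary screen, cut at about 18% in these data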;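 note: 100% = deltorphin B at 0.9 µM final and 0% = DMSO alone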
Numbers without * were called inactive; ? = inconclusive; / = no result given; ! = not confirmed by another sample.

SMILES | Exocytosis inh | PGE2 EP2 inh | T cell modulator | EP2 mod | MC4R barr agon | MC4R antagonist | MC4R barr ag | MOR DOR agonist
COc1ccc(-c2cnc3c(NC(C)=O)cc(-c4ccccc4OC)cn23)cc1OC | ? | / | / | / | 22* | -28 | 25* | 2
COc1ccc2ccc(O)c(CN(C)CC(=O)Nc3ccccc3C(F)(F)F)c2c1 | 6 | / | 316 | / | 13* | 14 | 7 | 10
O=C(Nc1ccc(F)cc1F)c1ccc2nc(N3CCOCC3)sc2c1 | 0 | / | 947 | / | -2 | 9 | / | /
COc1cc2nc(SCc3ccc(C(F)(F)F)cc3)n(Cc3cccs3)c(=N)c2cc1OC | 6 | -3 | 190 | 29 | 14* | 13 | 6 | 4
O=C(CSc1c(Cl)cccc1Cl)NC1CCCc2ccccc21 (stereo not drawn) | -11 | 4 | 330 | -1 | 31* | 3 | -3 | 4
COC(=O)C1=C(C)N(C)C(C)=C(C(=O)OC)C1c1ccccc1C | 0 | 10 | 209 | 39 | 0 | 8 | / | /
O=C(CCc1c[nH]c2ccccc12)NCC1COc2ccccc2O1 (stereo not drawn) | 8 | 5 | 114 | -47 | 11* | 14 | -3 | 1
CCOC(=O)c1ccc(Nc2nc(-c3cccnc3)nc3ccccc23)cc1 | 10 | 15 | 176 | -34 | 57* | 11 | 0 | 7
CC(=O)Nc1ccc(Oc2nc(C(F)(F)F)nc3ccccc23)cc1 | -15 | / | 420 | / | -1 | 1 | / | /
O=C(Nc1nc2cc3c(cc2s1)OCO3)c1ccc(N2C(=O)CCC2=O)cc1 | 2 | 11 | 360 | 5 | 12* | 15 | 0 | 13
O=C(CCc1nc2ccccc2c(=O)[nH]1)OCc1ccc(-c2ccccc2)cc1 | 6 | 4 | 122 | -18 | 18* | -6 | 3 | 6
O=c1[nH]c2c(oc3ccccc32)c(=O)n1Cc1ccccc1 | -4 | / | 157 | / | -2 | 2 | / | /
NC(Cc1ccc(Cl)cc1)c1csc(Nc2ccc(-c3ccccc3)nn2)n1 (stereo not drawn) | 18 | / | / | / | 15* | 10 | 33* | 13
Cc1ccccc1N1C(=O)C2C3C=CC(CC3)C2C1=O (stereo not drawn) | 5 | / | 183 | / | 1 | 11 | / | /
Cc1c(Cc2ccccc2)sc(/N=C/c2ccc3ccccc3c2)c1C(N)=O | 3 | 1 | 529 | -4 | 1 | -17 | / | /
CC(OC(=O)c1cccs1)C(=O)NC1CC1 (stereo not drawn) | -6 | / | 266 | / | -1 | 6 | / | /
CC1CCc2sc(C(=O)OCC(=O)NCc3ccc(F)cc3)cc2C1 (stereo not drawn) | 28 | 3 | 408 | 7 | 13* | -24 | 2 | 4
Cc1cc2c(c(=O)n1C1CC1)C(c1cccc(Cl)c1)C(C#N)=C(N)O2 (stereo not drawn) | 0 | 6 | 556 | -1 | -1 | -3 | / | /
Cc1ccc(C(=O)CSc2cc(C)nc(SCC(=O)c3ccccc3)n2)cc1 | 5 | 11 | 393 | 16 | 0 | 8 | / | /
CCN1C(=O)/C(=C\N2CCN(C)CC2)SC1=S | -2 | 3 | 158 | 17 | 0 | -7 | / | /
N#Cc1c(NC(=O)CSc2nnc(-c3ccccc3)o2)sc2c1CCCC2 | 0 | 6 | 283 | 8 | 23* | 4 | 4 | 2
O=C(c1cccs1)N1CCC(c2nc3c(nnn3Cc3ccccc3Cl)c(=O)[nH]2)CC1 | -4 | / | 161 | / | -2 | -7 | / | /
COc1ccc(CNC(=O)C[C@H]2C(=O)N(c3ccccc3)C[C@@H]2Cc2ccccc2)cc1 | 5 | / | 754 | / | 1 | 13 | / | /
Cc1c(C)n(Cc2ccccc2)c2ccc(C(=O)OCCCN(C)C)cc12 | 3 | 10 | 131 | -10 | 1 | 2 | / | /
CCCc1cc(=O)oc2c(C)c3occ(C)c3cc12 | 22 | 11 | 347 | 54 | 18* | 4 | 1 | 4
SMILES | Exocytosis inh | PGE2 EP2 inh | T cell modulator | EP2 mod | MC4R barr agon | MC4R antagonist | MC4R barr ag | MOR DOR agonist
COc1cc(NC(=O)c2ccc(-c3ccc(Br)cc3)o2)ccc1NC(=O)C(C)C | 0 | 24 | 127 | -25 | 15* | 2 | 6 | 4
Cc1ccc(NC(=O)OCc2cc(-c3ccccc3)on2)cc1 | 4 | 8 | 493 | -36 | 11* | -5 | 1 | 6
CC(C)NC(=O)CSc1nc(-c2cccs2)cc(C(F)(F)F)c1C#N | / | 10 | / | 3 | / | / | / | /
COc1ccc(NC(=S)NCc2ccc3c(c2)OCO3)cc1 | 0 | 11 | 186 | -40 | -1 | 4 | / | /
CSCCC(NS(=O)(=O)c1ccc(Cl)cc1)C(=O)OCC(=O)c1c(C)[nH]c2ccccc12 (stereo not drawn) | 4 | 24 | 321 | -105 | 12* | -11 | 3 | 9
Brc1ccc2c(c1)C(c1ccncc1)=NNC(c1ccccc1)=N2 | / | 9 | / | -116 | / | / | / | /
O=C(OCC(=O)N1CCN(C(=O)c2ccco2)CC1)c1ccc(Cl)nc1 | 3 | / | 100 | / | -1 | 5 | / | /
COc1cc(C(C)=O)ccc1OCC(=O)N1CCC(Cc2ccccc2)CC1 | ? | / | / | / | 1 | 12 | / | /
O=C(Nc1ccc(C(=O)OC[C@@H]2CCCN3CCCC[C@H]23)cc1)c1cccc(Br)c1 | -18 | 11 | 177 | -58 | 12* | 6 | 8 | 8
c1ccc(Nc2nnc(-c3cccc4ccccc34)o2)cc1 | -1 | 7 | 173 | -12 | 17* | 7 | 7 | 8
CC(Oc1ccccc1)C(=O)NC1C(=O)N2C1SC(C)(C)C2C(=O)O (stereo not drawn) | -1 | 7 | 713 | -5 | 1 | 0 | / | /
O=C(NCc1ccco1)c1cc(-c2ccc3c(c2)OCO3)on1 | -2 | 7 | 377 | -18 | 12* | 4 | 6 | 5
NC(CCc1ccccc1)c1csc(Nc2ccc(C(=O)c3ccccc3)cc2)n1 (stereo not drawn) | 2 | / | / | / | 13* | 13 | 20* | 9
Cc1cc(Br)cc(Cl)c1OCC(=O)NC(=O)NCc1ccccc1 | -3 | 8 | 350 | 14 | 12* | 2 | 2 | 6
CCOc1ccc(N2C(=O)CC(Sc3nc4ccc(OCC)cc4s3)C2=O)cc1 (stereo not drawn) | 26 | 15 | 216 | / | 0 | 12 | / | /
CCCCCCn1c(C)nc2c(c1=O)c1nc3ccccc3nc1n2/N=C/c1ccco1 | 6 | 9 | 330 | -8 | 25* | -1 | 0 | 2
